These results are taken from ChEMBL document CHEMBL2417369, “Synthesis and evaluation of heteroaryl substituted diazaspirocycles as scaffolds to probe the ATP-binding site of protein kinases” (Bioorg Med Chem, 2013).

In assay [1] the target is Protein kinase C eta type (Homo sapiens) (UniProt P24723). Briefly: Inhibition of PKCeta (unknown origin) at 30 uM by microfluidic mobility shift assay relative to control. The method, boiled down: (§1)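 Single-point screen against a 24-kinase panel in a commercial microfluidic assay format. Compounds were tested at 30 µM, with ATP at approximately the Km,[ATP] of each enzyme. H-89 was included on each assay plate as an internal control.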

Assay [2] concerns the target Fibroblast growth factor receptor 2 (Homo sapiens) (UniProt P21802). Briefly: Inhibition of FGFR2 (unknown origin) at 30 uM by microfluidic mobility shift assay relative to control. A digest of the protocol:
(§2)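 Single-point screen at 30 µM test compound across a 24-kinase panel in a microfluidic assay format. ATP was set near each enzyme's Km,[ATP]. […] The pan-AGC inhibitor H-89 served as an internal control on every assay plate.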

In assay [3] the test system is Tyrosine-protein kinase ABL1 (Homo sapiens), P00519 [T315I]. The experiment in a line: Inhibition of ABL T315I mutant (unknown origin) at 30 uM by microfluidic mobility shift assay relative to control. The assay is classed as protein assay. A digest of the protocol: as §2
In assay [4] the target is Fibroblast growth factor receptor 4 (Homo sapiens) (UniProt P22455). The experiment in a line: Inhibition of FGFR4 (unknown origin) at 30 uM by microfluidic mobility shift assay relative to control. The method, boiled down:
as §2

The species named for assay [5] is Homo sapiens. The experiment in a line: Inhibition of CSNK1 (unknown origin) at 30 uM by microfluidic mobility shift assay relative to control. A digest of the protocol: as §2
Assay [6] deals with Ribosomal protein S6 kinase alpha-3 (Homo sapiens) (UniProt P51812). Briefly: Inhibition of RSK2 (unknown origin) at 30 uM by microfluidic mobility shift assay relative to control. A digest of the protocol:
as §1

Assay [7] has as its target Ribosomal protein S6 kinase beta-1 (Homo sapiens) (UniProt P23443). The experiment in a line: Inhibition of p70S6K (unknown origin) at 30 uM by microfluidic mobility shift assay relative to control. A digest of the protocol:
as §1

The species entered for assay [8] is Homo sapiens. Briefly: Inhibition of DYRK1 (unknown origin) at 30 uM by microfluidic mobility shift assay relative to control. The method, boiled down: as §2
Assay [9] has as its target Tyrosine-protein kinase HCK (Homo sapiens) (UniProt P08631). The experiment in a line: Inhibition of HCK (unknown origin) at 30 uM by microfluidic mobility shift assay relative to control. The method, boiled down: as §2
The target of assay [10] is Insulin-like growth factor 1 receptor (Homo sapiens) (UniProt P08069). The experiment in a line: Inhibition of IGF1R (unknown origin) at 30 uM by microfluidic mobility shift assay relative to control. A digest of the protocol: as §2
Assay [11] has as its target T1, Serine/threonine-protein kinase 3 (Homo sapiens) (UniProt Q13188).
T1 sequence (whole entry): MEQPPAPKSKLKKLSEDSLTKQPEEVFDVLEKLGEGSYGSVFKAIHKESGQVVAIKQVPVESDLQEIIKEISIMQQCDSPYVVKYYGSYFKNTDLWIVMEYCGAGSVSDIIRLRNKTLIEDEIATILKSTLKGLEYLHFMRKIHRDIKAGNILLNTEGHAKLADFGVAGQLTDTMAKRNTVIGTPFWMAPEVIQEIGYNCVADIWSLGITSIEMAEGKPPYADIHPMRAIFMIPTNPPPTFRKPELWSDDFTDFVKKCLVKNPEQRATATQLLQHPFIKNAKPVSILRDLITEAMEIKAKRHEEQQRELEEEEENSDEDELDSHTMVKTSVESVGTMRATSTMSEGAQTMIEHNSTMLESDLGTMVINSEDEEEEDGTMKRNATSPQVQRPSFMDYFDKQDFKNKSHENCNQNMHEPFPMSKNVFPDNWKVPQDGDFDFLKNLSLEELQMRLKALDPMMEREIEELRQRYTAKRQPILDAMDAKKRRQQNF
Briefly: Inhibition of MST2 (unknown origin) at 30 uM by microfluidic mobility shift assay relative to control. The method, boiled down:
as §2

Assay [12] has as its target Serine/threonine-protein kinase pim-1 (Homo sapiens) (UniProt P11309). Briefly: Inhibition of PIM1 (unknown origin) at 30 uM by microfluidic mobility shift assay relative to control. A digest of the protocol: as §2
Assay [13] has as its target T2, Serine/threonine-protein kinase Sgk1 (Homo sapiens) (UniProt O00141).
T2 sequence (whole entry): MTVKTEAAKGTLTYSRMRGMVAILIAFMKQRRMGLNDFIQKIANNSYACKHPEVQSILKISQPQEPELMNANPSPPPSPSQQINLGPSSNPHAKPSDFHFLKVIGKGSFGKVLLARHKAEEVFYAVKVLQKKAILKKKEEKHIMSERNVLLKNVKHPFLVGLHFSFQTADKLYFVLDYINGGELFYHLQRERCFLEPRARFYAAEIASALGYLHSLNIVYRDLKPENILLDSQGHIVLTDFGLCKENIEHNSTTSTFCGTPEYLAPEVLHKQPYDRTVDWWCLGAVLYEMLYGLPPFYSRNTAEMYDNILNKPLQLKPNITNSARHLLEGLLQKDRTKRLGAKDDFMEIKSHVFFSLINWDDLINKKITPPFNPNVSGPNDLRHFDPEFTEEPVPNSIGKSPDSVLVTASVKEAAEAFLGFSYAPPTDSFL
Briefly: Inhibition of SGK1 (unknown origin) at 30 uM by microfluidic mobility shift assay relative to control. The method, boiled down:
as §1

In assay [14] the target is Tyrosine-protein kinase ABL2 (Homo sapiens) (UniProt P42684). Briefly: Inhibition of ARG (unknown origin) at 30 uM by microfluidic mobility shift assay relative to control. A digest of the protocol: as §2
Chain of Tyrosine-protein kinase ABL2 (Homo sapiens) (P42684 whole entry): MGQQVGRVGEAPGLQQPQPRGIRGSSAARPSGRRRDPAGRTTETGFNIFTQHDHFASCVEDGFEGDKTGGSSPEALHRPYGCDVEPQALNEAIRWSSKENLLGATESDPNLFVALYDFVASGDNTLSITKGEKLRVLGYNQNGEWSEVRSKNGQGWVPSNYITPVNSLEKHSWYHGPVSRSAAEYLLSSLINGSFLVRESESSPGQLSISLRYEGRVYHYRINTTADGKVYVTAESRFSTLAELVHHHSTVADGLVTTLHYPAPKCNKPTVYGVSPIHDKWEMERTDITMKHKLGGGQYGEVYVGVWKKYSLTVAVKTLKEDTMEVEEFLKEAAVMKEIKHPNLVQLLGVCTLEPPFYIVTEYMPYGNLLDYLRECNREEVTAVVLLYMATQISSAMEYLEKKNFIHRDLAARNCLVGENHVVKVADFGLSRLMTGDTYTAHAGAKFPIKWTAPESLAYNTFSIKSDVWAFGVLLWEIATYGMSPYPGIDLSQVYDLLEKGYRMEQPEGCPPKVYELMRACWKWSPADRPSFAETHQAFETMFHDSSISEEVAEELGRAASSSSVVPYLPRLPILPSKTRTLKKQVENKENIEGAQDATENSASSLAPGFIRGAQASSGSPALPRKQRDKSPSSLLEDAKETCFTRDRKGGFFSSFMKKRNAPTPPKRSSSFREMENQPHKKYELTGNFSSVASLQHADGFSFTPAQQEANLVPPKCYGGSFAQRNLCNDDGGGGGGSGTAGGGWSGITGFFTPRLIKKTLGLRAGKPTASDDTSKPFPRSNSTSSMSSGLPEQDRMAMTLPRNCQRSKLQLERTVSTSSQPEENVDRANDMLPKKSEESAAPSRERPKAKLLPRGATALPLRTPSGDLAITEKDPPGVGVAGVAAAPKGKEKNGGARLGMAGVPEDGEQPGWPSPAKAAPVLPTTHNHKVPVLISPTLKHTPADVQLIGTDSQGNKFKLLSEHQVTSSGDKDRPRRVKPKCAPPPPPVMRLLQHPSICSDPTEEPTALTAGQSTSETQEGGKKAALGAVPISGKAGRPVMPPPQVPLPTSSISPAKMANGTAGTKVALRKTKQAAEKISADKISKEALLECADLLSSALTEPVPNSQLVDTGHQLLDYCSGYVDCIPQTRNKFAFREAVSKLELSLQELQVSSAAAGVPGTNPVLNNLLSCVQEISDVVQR
In assay [15] the target is Tyrosine-protein kinase Fer (Homo sapiens) (UniProt P16591). The experiment in a line: Inhibition of FER (unknown origin) at 30 uM by microfluidic mobility shift assay relative to control. The method, boiled down: as §2
Assay [16] addresses Protein kinase C alpha type (Homo sapiens) (UniProt P17252). Briefly: Inhibition of PKCalpha (unknown origin) at 30 uM by microfluidic mobility shift assay relative to control. The method, boiled down:
as §2

Assay [17] deals with T3, Serine/threonine-protein kinase Nek2 (Homo sapiens) (UniProt P51955).
T3 sequence (whole entry): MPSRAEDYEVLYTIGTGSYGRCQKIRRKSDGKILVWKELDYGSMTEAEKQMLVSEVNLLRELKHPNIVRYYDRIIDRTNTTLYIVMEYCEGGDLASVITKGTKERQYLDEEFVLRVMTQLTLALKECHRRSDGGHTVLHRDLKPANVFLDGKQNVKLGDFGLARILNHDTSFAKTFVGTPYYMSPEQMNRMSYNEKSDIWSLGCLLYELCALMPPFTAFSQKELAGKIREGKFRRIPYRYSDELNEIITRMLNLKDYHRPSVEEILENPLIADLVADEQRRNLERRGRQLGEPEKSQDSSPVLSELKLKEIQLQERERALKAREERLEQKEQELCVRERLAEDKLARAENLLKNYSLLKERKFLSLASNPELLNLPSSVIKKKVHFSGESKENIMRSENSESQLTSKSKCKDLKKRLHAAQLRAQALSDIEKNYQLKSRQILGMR
The experiment in a line: Inhibition of NEK2 (unknown origin) at 30 uM by microfluidic mobility shift assay relative to control. The method, boiled down: as §2

The target of assay [18] is Serine/threonine-protein kinase pim-2 (Homo sapiens) (UniProt Q9P1W9). The experiment in a line: Inhibition of PIM2 (unknown origin) at 30 uM by microfluidic mobility shift assay relative to control. A digest of the protocol: as §2
Chain of Serine/threonine-protein kinase pim-2 (Homo sapiens) (Q9P1W9 whole entry, looked up): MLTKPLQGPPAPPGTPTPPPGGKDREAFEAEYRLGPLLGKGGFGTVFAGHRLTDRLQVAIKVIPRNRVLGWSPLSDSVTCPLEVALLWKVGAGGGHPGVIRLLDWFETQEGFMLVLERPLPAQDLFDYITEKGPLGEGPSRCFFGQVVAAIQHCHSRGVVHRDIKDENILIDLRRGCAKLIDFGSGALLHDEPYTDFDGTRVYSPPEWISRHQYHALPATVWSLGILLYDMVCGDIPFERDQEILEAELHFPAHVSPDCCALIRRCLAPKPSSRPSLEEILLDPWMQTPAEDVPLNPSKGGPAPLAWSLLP
For assay [19], the target named is Epidermal growth factor receptor (Homo sapiens) (UniProt P00533). Briefly: Inhibition of EGFR (unknown origin) at 30 uM by microfluidic mobility shift assay relative to control. The method, boiled down:
as §2

Chain of Fibroblast growth factor receptor 4 (Homo sapiens) (P22455 22-802 limits assumed): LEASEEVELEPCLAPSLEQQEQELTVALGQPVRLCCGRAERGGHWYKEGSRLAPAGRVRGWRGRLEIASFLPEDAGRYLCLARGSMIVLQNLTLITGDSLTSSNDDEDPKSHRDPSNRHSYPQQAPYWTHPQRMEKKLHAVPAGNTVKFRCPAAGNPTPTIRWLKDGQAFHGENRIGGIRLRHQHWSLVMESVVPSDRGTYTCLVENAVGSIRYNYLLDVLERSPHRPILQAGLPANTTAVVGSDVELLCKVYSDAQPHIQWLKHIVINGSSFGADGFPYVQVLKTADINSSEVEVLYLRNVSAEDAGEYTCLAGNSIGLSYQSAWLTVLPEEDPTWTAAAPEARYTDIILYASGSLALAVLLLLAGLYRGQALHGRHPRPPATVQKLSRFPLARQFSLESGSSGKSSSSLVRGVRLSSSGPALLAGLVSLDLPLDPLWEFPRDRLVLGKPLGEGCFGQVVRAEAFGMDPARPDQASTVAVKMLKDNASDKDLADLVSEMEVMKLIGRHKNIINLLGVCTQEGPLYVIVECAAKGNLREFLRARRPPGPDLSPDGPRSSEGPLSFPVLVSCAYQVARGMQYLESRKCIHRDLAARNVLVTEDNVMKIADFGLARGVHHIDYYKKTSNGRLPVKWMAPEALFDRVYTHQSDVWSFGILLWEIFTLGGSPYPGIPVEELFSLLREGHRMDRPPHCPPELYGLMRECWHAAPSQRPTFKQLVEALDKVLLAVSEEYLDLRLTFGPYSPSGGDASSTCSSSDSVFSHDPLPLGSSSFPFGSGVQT
Chain of Tyrosine-protein kinase HCK (Homo sapiens) (P08631 2-526 limits assumed): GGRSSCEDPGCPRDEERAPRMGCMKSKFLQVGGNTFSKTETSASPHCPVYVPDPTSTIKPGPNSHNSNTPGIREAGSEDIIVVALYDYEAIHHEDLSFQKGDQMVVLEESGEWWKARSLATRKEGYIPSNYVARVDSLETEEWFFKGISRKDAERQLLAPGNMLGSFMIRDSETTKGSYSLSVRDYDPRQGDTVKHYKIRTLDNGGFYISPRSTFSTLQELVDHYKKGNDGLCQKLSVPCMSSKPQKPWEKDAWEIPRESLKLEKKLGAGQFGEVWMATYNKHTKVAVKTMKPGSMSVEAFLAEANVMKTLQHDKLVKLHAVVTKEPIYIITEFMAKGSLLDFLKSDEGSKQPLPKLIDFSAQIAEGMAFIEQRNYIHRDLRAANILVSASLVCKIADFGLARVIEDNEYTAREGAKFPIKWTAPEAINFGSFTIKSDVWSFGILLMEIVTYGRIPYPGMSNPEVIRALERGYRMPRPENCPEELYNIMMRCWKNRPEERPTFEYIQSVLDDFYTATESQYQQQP
Chain of Ribosomal protein S6 kinase beta-1 (Homo sapiens) (P23443 whole entry, looked up): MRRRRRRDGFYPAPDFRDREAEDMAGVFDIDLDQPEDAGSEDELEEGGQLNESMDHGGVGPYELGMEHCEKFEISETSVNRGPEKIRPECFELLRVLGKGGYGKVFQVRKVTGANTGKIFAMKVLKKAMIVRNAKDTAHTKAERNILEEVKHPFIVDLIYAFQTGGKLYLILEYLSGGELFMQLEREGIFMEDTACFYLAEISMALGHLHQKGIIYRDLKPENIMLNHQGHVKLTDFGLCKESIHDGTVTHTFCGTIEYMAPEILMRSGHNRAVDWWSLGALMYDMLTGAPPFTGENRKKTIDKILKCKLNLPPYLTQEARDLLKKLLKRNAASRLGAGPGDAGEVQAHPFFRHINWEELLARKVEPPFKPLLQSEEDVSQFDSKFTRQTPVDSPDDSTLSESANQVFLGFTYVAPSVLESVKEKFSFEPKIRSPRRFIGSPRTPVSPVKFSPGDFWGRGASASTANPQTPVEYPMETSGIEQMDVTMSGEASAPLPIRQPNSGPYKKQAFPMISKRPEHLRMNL
Chain of Serine/threonine-protein kinase pim-1 (Homo sapiens) (P11309 whole entry, looked up): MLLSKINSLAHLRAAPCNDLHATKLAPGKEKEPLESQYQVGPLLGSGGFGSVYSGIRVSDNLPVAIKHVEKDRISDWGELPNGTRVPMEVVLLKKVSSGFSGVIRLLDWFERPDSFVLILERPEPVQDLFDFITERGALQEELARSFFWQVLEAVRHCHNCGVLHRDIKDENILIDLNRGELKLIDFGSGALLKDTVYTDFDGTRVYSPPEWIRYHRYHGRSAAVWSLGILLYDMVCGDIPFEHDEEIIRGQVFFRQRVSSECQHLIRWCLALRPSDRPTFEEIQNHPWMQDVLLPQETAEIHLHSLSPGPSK
Chain of Fibroblast growth factor receptor 2 (Homo sapiens) (P21802 22-821 limits assumed): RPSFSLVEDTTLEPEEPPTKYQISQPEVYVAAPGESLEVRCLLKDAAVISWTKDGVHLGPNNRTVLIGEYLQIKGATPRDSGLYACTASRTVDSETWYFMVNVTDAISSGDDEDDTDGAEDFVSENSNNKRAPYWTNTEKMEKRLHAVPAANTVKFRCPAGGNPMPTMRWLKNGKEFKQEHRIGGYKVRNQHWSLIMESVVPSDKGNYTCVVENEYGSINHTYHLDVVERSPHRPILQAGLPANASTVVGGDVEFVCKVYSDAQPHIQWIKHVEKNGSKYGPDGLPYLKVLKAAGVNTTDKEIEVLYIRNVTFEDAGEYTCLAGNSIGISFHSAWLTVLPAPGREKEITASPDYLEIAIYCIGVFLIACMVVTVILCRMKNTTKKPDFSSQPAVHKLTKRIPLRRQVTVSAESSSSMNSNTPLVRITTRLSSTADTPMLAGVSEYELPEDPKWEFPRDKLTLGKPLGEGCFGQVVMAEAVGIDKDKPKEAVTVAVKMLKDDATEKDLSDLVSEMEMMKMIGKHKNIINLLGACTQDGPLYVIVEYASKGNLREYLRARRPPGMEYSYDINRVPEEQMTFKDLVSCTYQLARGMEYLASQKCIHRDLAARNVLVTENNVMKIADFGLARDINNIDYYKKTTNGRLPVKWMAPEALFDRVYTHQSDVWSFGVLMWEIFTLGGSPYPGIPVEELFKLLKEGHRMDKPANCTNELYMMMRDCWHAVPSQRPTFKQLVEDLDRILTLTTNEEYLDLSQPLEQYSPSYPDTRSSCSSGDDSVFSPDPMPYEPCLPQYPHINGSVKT

The term inhibition denotes the change of the read-out against control, counted positive when it falls. `c1ccc(C2CCNC3(CCN(c4ncnc5[nH]cnc45)CC3)C2)cc1` (racemic): the inhibition in assay [1] was 61%; in assay [2], 15%; in [3] it was 14%; in assay [4], 4%; in the assay filed under Homo sapiens [5] it was 11%; in assay [6], 84%. In addition, the inhibition in assay [7] amounted to 95%; in the assay listed under Homo sapiens [8] it was 8%; in assay [9], 41%; in assay [10], 5%; in [11], 17%; in assay [12] it was 7%. Besides, the inhibition in [13] turned out to be 41%; in [14], 23%; in [15] it was 12%; in assay [16], 59%; in [17] it was 14%; in assay [18], 4%. In assay [19], the inhibition came out at 10%.

`c1ccc(CC2CCC3(CCN(c4ncnc5[nH]cnc45)CC3)NC2)cc1` (racemic): the inhibition worked out at 35% in assay [1]; 20% in assay [2]; 16% in [3]; 7% in [4]; 14% in the assay listed under Homo sapiens [5]; 63% in assay [6]. Moreover, the inhibition in assay [7] is 47%; in the assay listed under Homo sapiens [8], 13%; in assay [9] it was 15%; in assay [10], 5%; in assay [11], 18%; in assay [12], 11%. Also, the inhibition is 15% in [13]; 18% in [14]; 10% in [15]; 35% in [16]; 7% in assay [17]; 13% in assay [18]. Also, in assay [19], the inhibition was 8%.

As for `c1ccc(CC2CCNC3(CCN(c4ncnc5[nH]cnc45)CC3)C2)cc1` (racemic), the inhibition was 71% in assay [1]; 18% in [2]; 17% in assay [3]; 0% in [4]; 11% in the assay filed under Homo sapiens [5]; 94% in assay [6]. In addition, the inhibition in assay [7] is 98%; in the assay listed under Homo sapiens [8] it was 7%; in assay [9], 22%; in [10] it was 5%; in assay [11], 10%; in assay [12] it was 8%. Also, the inhibition in assay [13] came out at 64%; in [14], 13%; in assay [15] it was 2%; in assay [16], 78%; in [17], 11%; in assay [18] it was 21%. For the same compound, the inhibition in assay [19] was 3%.
